Measurements: ChEMBL document CHEMBL4402517, “Rational modification of Mannich base-type derivatives as novel antichagasic compounds: Synthesis, in vitro and in vivo evaluation” (Bioorg Med Chem, 2019)

How the values were obtained:
Trypanosoma cruzi [1] = assay: Antitrypanosomal activity against Trypanosoma cruzi IRHOD/CO/2008/SN3;DTU 1 epimastigotes measured after 72 hrs by Neubauer hemocytometer; assay type: functional, organism-based; conditions: IRHOD/CO/2008/SN3;DTU 1, 72 h
[2] = Selectivity index, ratio of IC50 for African green monkey Vero cells to IC50 for Trypanosoma cruzi TINF/CH/1956/Tulahuen;DTU 6; assay type: toxicity; conditions: read-out: Selectivity Index
Summary of the method: (§1)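 SI = Vero IC50 / epimastigote IC50. Vero cells were grown in RPMI-1640 with 10% FBS, seeded at 0.8 × 10^4 cells/well, exposed to 10.0–200.0 µM for 72 h, then given MTT for 4 h. Epimastigotes were grown in MTL with 10% FBS at 28 °C, 5 × 10^5/mL, exposed to 6.3–50 µM for 48 h, then resazurin for 24 h (570/600 nm). IC50s came from nonlinear regression.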

Trypanosoma cruzi [3] = assay: Antitrypanosomal activity against Trypanosoma cruzi MHOM/Pe/2011/Arequipa;DTU 5 epimastigotes measured after 72 hrs by Neubauer hemocytometer; assay type: functional, organism-based; conditions: MHOM/Pe/2011/Arequipa;DTU 5, 72 h
Vero = assay: Cytotoxicity against African green monkey Vero cells measured after 72 hrs by MTT assay; assay type: cell-based; conditions: Chlorocebus sabaeus
Summary of the method: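 Log-phase Vero cells (0.8 × 10^4/well) in RPMI-1640 + 10% heat-inactivated FBS at 37 °C, 5% CO2 were exposed 72 h to serial dilutions (10.0–200.0 µM; stocks in DMSO). MTT was then added for 4 h and absorbance read. Quadruplicates, three experiments; IC50 by nonlinear regression.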

Trypanosoma cruzi [4] = assay: Antitrypanosomal activity against Trypanosoma cruzi TINF/CH/1956/Tulahuen;DTU 6 epimastigotes measured after 72 hrs by Neubauer hemocytometer; assay type: functional, organism-based; conditions: TINF/CH/1956/Tulahuen;DTU 6, 72 h
[5] = Selectivity index, ratio of IC50 for African green monkey Vero cells to IC50 for Trypanosoma cruzi MHOM/Pe/2011/Arequipa;DTU 5; assay type: toxicity; conditions: read-out: Selectivity Index; summary of the method: as §1
[6] = Selectivity index, ratio of IC50 for African green monkey Vero cells to IC50 for Trypanosoma cruzi IRHOD/CO/2008/SN3;DTU 1; assay type: toxicity; conditions: read-out: Selectivity Index; summary of the method: as §1
[7] = Selectivity index, ratio of IC50 for African green monkey Vero cells to IC50 for Trypanosoma cruzi MHOM/Pe/2011/Arequipa; DTU 5 trypomastigote forms; assay type: toxicity; conditions: read-out: Selectivity Index
Summary of the method: (§2)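 Bloodstream trypomastigotes were taken from BALB/c mice by cardiac puncture and diluted in RPMI with 10% FBS at 2 × 10^6/mL. They were incubated with 3.1–50.0 µM for 24 h at 37 °C in 5% CO2 and counted in a Neubauer chamber. Triplicate, at least three experiments; nonlinear regression.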

Trypanosoma cruzi [8] = assay: Antitrypanosomal activity against bloodstream trypomastigote stage of Trypanosoma cruzi MHOM/Pe/2011/Arequipa; DTU 5 isolated from parasite infected BALB/c Albino mouse cardiac cells after 24 hrs by Neubauer chamber based cell counting method; assay type: functional, organism-based; conditions: DTU 5, 24 h
Summary of the method: (§3)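 Bloodstream trypomastigotes were taken by cardiac puncture from infected BALB/c mice and diluted in RPMI + 10% heat-inactivated FBS. At 2 × 10^6/mL they were exposed to 3.1–50.0 µM (lower where needed) for 24 h at 37 °C, 5% CO2, and counted in a Neubauer chamber. Triplicates, at least three experiments; IC50 by nonlinear regression.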

[9] = Selectivity index, ratio of IC50 for African green monkey Vero cells to IC50 for Trypanosoma cruzi TINF/CH/1956/Tulahuen;DTU 6 trypomastigote forms; assay type: toxicity; conditions: read-out: Selectivity Index; summary of the method: as §2
[10] = Selectivity index, ratio of IC50 for African green monkey Vero cells to IC50 for Trypanosoma cruzi IRHOD/CO/2008/SN3;DTU 1 amastigote forms; assay type: toxicity; conditions: read-out: Selectivity Index
Summary of the method: (§4)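 Vero cells (1 × 10^4/well) were infected with trypomastigotes at MOI 10:1 for 24 h and washed with PBS. They were then exposed to 3.1–50 µM for 72 h at 37 °C in 5% CO2, and amastigotes were counted after Giemsa staining. Triplicates in two determinations; nonlinear regression.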

[11] = Selectivity index, ratio of IC50 for African green monkey Vero cells to IC50 for Trypanosoma cruzi IRHOD/CO/2008/SN3;DTU 1 trypomastigote forms; assay type: toxicity; conditions: read-out: Selectivity Index; summary of the method: as §2
[12] = Selectivity index, ratio of IC50 for African green monkey Vero cells to IC50 for Trypanosoma cruzi MHOM/Pe/2011/Arequipa; DTU 5 amastigote forms; assay type: toxicity; conditions: read-out: Selectivity Index; summary of the method: as §4
[13] = Selectivity index, ratio of IC50 for African green monkey Vero cells to IC50 for Trypanosoma cruzi TINF/CH/1956/Tulahuen;DTU 6 amastigote forms; assay type: toxicity; conditions: read-out: Selectivity Index; summary of the method: as §4
Trypanosoma cruzi [14] = assay: Antitrypanosomal activity against Trypanosoma cruzi IRHOD/CO/2008/SN3;DTU 1 amastigote forms measured after 72 hrs by Giemsa staining based assay; assay type: functional, organism-based; conditions: IRHOD/CO/2008/SN3;DTU 1, 72 h
Summary of the method: (§5)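 Vero cells (1 × 10^4/well, on coverslips) left to adhere 24 h at 37 °C, 5% CO2, then infected with trypomastigotes at MOI 10:1 for 24 h. Free parasites were removed by three PBS washes. Compounds at 3.1, 6.25, 12.5, 25 and 50 µM were incubated 72 h, and amastigotes were counted after Giemsa staining. Triplicates, two separate experiments; IC50 by nonlinear regression.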

Trypanosoma cruzi [15] = assay: Antitrypanosomal activity against Trypanosoma cruzi TINF/CH/1956/Tulahuen;DTU 6 amastigote forms measured after 72 hrs by Giemsa staining based assay; assay type: functional, organism-based; conditions: TINF/CH/1956/Tulahuen;DTU 6, 72 h; summary of the method: as §5
Trypanosoma cruzi [16] = assay: Trypanocidal activity against Trypanosoma cruzi trypomastigote form infected in African green monkey Vero cells measured after 48 hrs by resazurin dye based assay; assay type: functional, organism-based
Trypanosoma cruzi [17] = assay: Trypanocidal activity against Trypanosoma cruzi trypomastigote form infected in African green monkey Vero cells assessed as ratio of infected cells at 50 uM measured after 72 hrs by Giemsa staining based assay relative to control; assay type: functional
Summary of the method: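 Vero cells (1 × 10^4/well, on coverslips) were infected with trypomastigotes at MOI 10:1 for 24 h and washed three times with PBS. They were treated at 3.1, 6.25, 12.5, 25 and 50 µM for 72 h at 37 °C in 5% CO2. Infected cells were counted after Giemsa staining. Triplicates, two separate determinations.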

Trypanosoma cruzi [18] = assay: Trypanocidal activity against Trypanosoma cruzi TINF/CH/1956/Tulahuen;DTU 6 trypomastigote forms infected in BALB/c albino mouse measured after 24 hrs by Neubauer chamber method; conditions: TINF/CH/1956/Tulahuen;DTU 6, 24 h
Trypanosoma cruzi [19] = assay: Antitrypanosomal activity against Trypanosoma cruzi MHOM/Pe/2011/Arequipa;DTU 5 amastigote forms measured after 72 hrs by Giemsa staining based assay; assay type: functional, organism-based; conditions: MHOM/Pe/2011/Arequipa;DTU 5, 72 h; summary of the method: as §5
Trypanosoma cruzi [20] = assay: Antitrypanosomal activity against bloodstream trypomastigote stage of Trypanosoma cruzi IRHOD/CO/2008/SN3;DTU 1 isolated from parasite infected BALB/c Albino mouse cardiac cells after 24 hrs by Neubauer chamber based cell counting method; assay type: functional, organism-based; conditions: IRHOD/CO/2008/SN3;DTU 1, 24 h; summary of the method: as §3

| SMILES | IC50 (Trypanosoma cruzi [1]) [µM] | selectivity ratio [2] | IC50 (Trypanosoma cruzi [3]) [µM] | IC50 (Vero) [µM] | IC50 (Trypanosoma cruzi [4]) [µM] | selectivity ratio [5] | selectivity ratio [6] | selectivity ratio [7] | IC50 (Trypanosoma cruzi [8]) [µM] | selectivity ratio [9] | selectivity ratio [10] | selectivity ratio [11] | selectivity ratio [12] | selectivity ratio [13] | IC50 (Trypanosoma cruzi [14]) [µM] | IC50 (Trypanosoma cruzi [15]) [µM] | IC50 (Trypanosoma cruzi [16]) [µM] | Ratio (Trypanosoma cruzi [17]) [%] | IC50 (Trypanosoma cruzi [18]) [µM] | IC50 (Trypanosoma cruzi [19]) [µM] | further results |
| --- | --- | --- | --- | --- | --- | --- | --- | --- | --- | --- | --- | --- | --- | --- | --- | --- | --- | --- | --- | --- | --- |
| COc1ccc(C(=O)CCNc2ccc(C(F)(F)F)cc2)cc1 | 76.1 | 1.3 | 17.8 | 32.6 | 24.6 | 1.8 | 0.4 | – | – | – | – | – | – | – | – | – | – | – | – | – | – |
| COc1ccc(C(=O)CCNCCc2ccc(F)cc2)cc1 | 16.9 | 3.3 | 35.6 | 66.2 | 20.3 | 1.9 | 3.9 | – | – | – | – | – | – | – | – | – | – | – | – | – | – |
| COc1ccc(C(=O)CCNCCc2ccc(Cl)cc2)cc1 | 14.6 | 3.5 | 51.6 | 53.5 | 15.2 | 1 | 3.7 | – | – | – | – | – | – | – | – | – | – | – | – | – | – |
| COc1ccc(C(=O)CCNc2ccc(F)cc2)cc1 | 25.4 | 9.3 | 14.8 | 133 | 14.4 | 9 | 5.2 | 64.8 | 2.1 | 48.8 | 24.7 | 39.4 | 27.6 | 20.1 | 5.4 | 6.7 | 7.1 | 10 | 2.7 | 4.7 | IC50 (Trypanosoma cruzi [20]): 3.4 µM |
| O=C(CCN1CCN(c2ccc([N+](=O)[O-])cc2)CC1)c1ccc(O)cc1 | 13 | 0.8 | 24.8 | 34.6 | 43 | 1.4 | 2.7 | – | – | – | – | – | – | – | – | – | – | – | – | – | – |
| COc1ccc(C(=O)CCNc2ccc(Cl)cc2)cc1 | 38.4 | 8.9 | 18.7 | 146 | 16.4 | 7.8 | 3.8 | 11.2 | 13 | 10.2 | 24.1 | 2.3 | 19.9 | 5.5 | 6 | 26.3 | 9 | 28 | 14.2 | 7.3 | IC50 (Trypanosoma cruzi [20]): 63 µM |
| O=C(CCN1CCN(c2ccc(F)cc2)CC1)c1ccc(O)cc1 | 10.1 | 3.9 | 24.4 | 50 | 13 | 2.1 | 5 | – | – | – | – | – | – | – | – | – | – | – | – | – | – |
| COc1ccc(C(=O)CCNCCc2ccc(C(F)(F)F)cc2)cc1 | 13.2 | 6.9 | 59.7 | 91.1 | 13.2 | 1.5 | 6.9 | 25 | 3.6 | 26.1 | 20.2 | 16.7 | 10 | 27.7 | 4.5 | 3.3 | 13.9 | 17 | 3.5 | 9.1 | IC50 (Trypanosoma cruzi [20]): 5.5 µM |
